Source: ChEMBL document CHEMBL5724801, “EUbOPEN Chemogenomics Library - Multiplex” (2024)
“And” between values parts separate entries of the source, which are not always exact repeats. Identical values can stand only once.

Test system: Fibroblast
Assay: Multiplex assay against human fibroblast
Format: toxicity, cell-based
How it was run: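 Hoechst33342, BioTracker Green Microtubule Cytoskeleton Dye, MitoTracker Red and Annexin V Alexa Fluor 680 were added to live cells at seeding, and imaging on a CQ1 microscope at 37°C and 5% CO2 followed compound addition. Gating by CellPathfinder machine learning separated cells into Hoechst high-intensity objects or normal cells, then normal cells into healthy, pyknosed or fragmented nuclei, then pyknosed cells into mitotic or apoptotic. Per cents of healthy-nucleus cells are reported for the tubulin, mitochondrial-mass and membrane-permeability phenotypes.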

[1] = 12 h, 1 µM, compound concentration 1 uM
[2] = 12 h, 10 µM, compound concentration 10 uM
[3] = 24 h, 1 µM, compound concentration 1 uM
[4] = 24 h, 10 µM, compound concentration 10 uM
[5] = 48 h, 1 µM, compound concentration 1 uM
[6] = 48 h, 10 µM, compound concentration 10 uM

Cl.Cl.OCCOCCN1CCN(C(c2ccccc2)c2ccc(Cl)cc2)CC1 (stereo unspecified) [HYDROXYZINE HYDROCHLORIDE]
Population Apoptotic (%) [1]: 43% and 51%
Population Fragmented Nuclei (%) [1]: 11% and 22%
Population Healthy Nuclei (%) [1]: 75% and 57%
Population Hoechst High Intensity Objects (%) [1]: 1% and 7%
Population Membrane Permeable-Phenotype (%) [1]: 0% and 8%
Population Mitochondria Different-Phenotype (%) [1]: 4% and 6%
Population Mitotic Cells (%) [1]: 56% and 48%
Population Normal (%) [1]: 98% and 92%
Population Pyknosed Nuclei (%) [1]: 13% and 20%
Population Tubulin-Different-Phenotype (%) [1]: 25% and 46%
Total Cell Count [1]: 177 and 155
Population Apoptotic (%) [2]: 47% and 40%
Population Fragmented Nuclei (%) [2]: 27% and 19%
Population Healthy Nuclei (%) [2]: 58% and 47%
Population Hoechst High Intensity Objects (%) [2]: 2% and 7%
Population Membrane Permeable-Phenotype (%) [2]: 0% and 7%
Population Mitochondria Different-Phenotype (%) [2]: 14% and 6%
Population Mitotic Cells (%) [2]: 52% and 59%
Population Normal (%) [2]: 97% and 92%
Population Pyknosed Nuclei (%) [2]: 14% and 32%
Population Tubulin-Different-Phenotype (%) [2]: 45% and 58%
Total Cell Count [2]: 247 and 178
Population Apoptotic (%) [3]: 30% and 44%
Population Fragmented Nuclei (%) [3]: 9% and 26%
Population Healthy Nuclei (%) [3]: 78% and 54%
Population Hoechst High Intensity Objects (%) [3]: 1% and 5%
Population Membrane Permeable-Phenotype (%) [3]: 2% and 5%
Population Mitochondria Different-Phenotype (%) [3]: 6% and 3%
Population Mitotic Cells (%) [3]: 70% and 55%
Population Normal (%) [3]: 98% and 94%
Population Pyknosed Nuclei (%) [3]: 12% and 18%
Population Tubulin-Different-Phenotype (%) [3]: 30% and 47%
Total Cell Count [3]: 163 and 154
Population Apoptotic (%) [4]: 51% and 36%
Population Fragmented Nuclei (%) [4]: 28% and 29%
Population Healthy Nuclei (%) [4]: 62% and 50%
Population Hoechst High Intensity Objects (%) [4]: 1% and 9%
Population Membrane Permeable-Phenotype (%) [4]: 1% and 6%
Population Mitochondria Different-Phenotype (%) [4]: 10% and 6%
Population Mitotic Cells (%) [4]: 48% and 63%
Population Normal (%) [4]: 98% and 90%
Population Pyknosed Nuclei (%) [4]: 9% and 20%
Population Tubulin-Different-Phenotype (%) [4]: 47% and 66%
Total Cell Count [4]: 284 and 198
Population Apoptotic (%) [5]: 60% and 42%
Population Fragmented Nuclei (%) [5]: 17% and 34%
Population Healthy Nuclei (%) [5]: 68% and 56%
Population Hoechst High Intensity Objects (%) [5]: 4% and 3%
Population Membrane Permeable-Phenotype (%) [5]: 0% and 2%
Population Mitochondria Different-Phenotype (%) [5]: 3% and 5%
Population Mitotic Cells (%) [5]: 39% and 57%
Population Normal (%) [5]: 95% and 96%
Population Pyknosed Nuclei (%) [5]: 13% and 9%
Population Tubulin-Different-Phenotype (%) [5]: 31% and 44%
Total Cell Count [5]: 175 and 155
Population Apoptotic (%) [6]: 80% and 37%
Population Fragmented Nuclei (%) [6]: 22% and 36%
Population Healthy Nuclei (%) [6]: 69% and 47%
Population Hoechst High Intensity Objects (%) [6]: 4% and 6%
Population Membrane Permeable-Phenotype (%) [6]: 0% and 11%
Population Mitochondria Different-Phenotype (%) [6]: 7% and 2%
Population Normal (%) [6]: 95% and 94%
Population Pyknosed Nuclei (%) [6]: 8% and 15%
Population Tubulin-Different-Phenotype (%) [6]: 62% and 57%
Total Cell Count [6]: 272 and 200

CN(C)C(=O)Cn1cc(-c2ccc(-c3cncc4ccccc34)cc2)cn1
Population Apoptotic (%) [1]: 47% and 32%
Population Healthy Nuclei (%) [1]: 72% and 46%
Population Hoechst High Intensity Objects (%) [1]: 0% and 5%
Population Membrane Permeable-Phenotype (%) [1]: 0% and 5%
Population Mitochondria Different-Phenotype (%) [1]: 5% and 2%
Population Mitotic Cells (%) [1]: 52% and 67%
Population Normal (%) [1]: 100% and 94%
Population Pyknosed Nuclei (%) [1]: 16% and 20%
Population Tubulin-Different-Phenotype (%) [1]: 31% and 54%
Total Cell Count [1]: 139 and 161
Population Apoptotic (%) [2]: 33%
Population Healthy Nuclei (%) [2]: 69% and 42%
Population Hoechst High Intensity Objects (%) [2]: 4% and 9%
Population Mitochondria Different-Phenotype (%) [2]: 12% and 5%
Population Mitotic Cells (%) [2]: 66%
Population Normal (%) [2]: 95% and 90%
Population Pyknosed Nuclei (%) [2]: 16%
Population Tubulin-Different-Phenotype (%) [2]: 52% and 81%
Total Cell Count [2]: 113 and 98
Population Apoptotic (%) [3]: 47% and 48%
Population Healthy Nuclei (%) [3]: 73% and 38%
Population Hoechst High Intensity Objects (%) [3]: 5%
Population Membrane Permeable-Phenotype (%) [3]: 0% and 7%
Population Mitochondria Different-Phenotype (%) [3]: 3% and 5%
Population Mitotic Cells (%) [3]: 52% and 51%
Population Normal (%) [3]: 94%
Population Pyknosed Nuclei (%) [3]: 14% and 20%
Population Tubulin-Different-Phenotype (%) [3]: 37% and 61%
Total Cell Count [3]: 137 and 156
Population Apoptotic (%) [4]: 50% and 41%
Population Fragmented Nuclei (%) [4]: 20% and 41%
Population Healthy Nuclei (%) [4]: 62% and 43%
Population Hoechst High Intensity Objects (%) [4]: 8% and 5%
Population Membrane Permeable-Phenotype (%) [4]: 0% and 11%
Population Mitochondria Different-Phenotype (%) [4]: 12% and 8%
Population Mitotic Cells (%) [4]: 50% and 58%
Population Normal (%) [4]: 91% and 94%
Population Pyknosed Nuclei (%) [4]: 17% and 15%
Population Tubulin-Different-Phenotype (%) [4]: 59% and 85%
Total Cell Count [4]: 113 and 85
Population Apoptotic (%) [5]: 76% and 44%
Population Fragmented Nuclei (%) [5]: 21% and 36%
Population Healthy Nuclei (%) [5]: 65% and 40%
Population Hoechst High Intensity Objects (%) [5]: 6% and 7%
Population Membrane Permeable-Phenotype (%) [5]: 3% and 5%
Population Mitochondria Different-Phenotype (%) [5]: 8% and 7%
Population Mitotic Cells (%) [5]: 23% and 55%
Population Normal (%) [5]: 93% and 92%
Population Pyknosed Nuclei (%) [5]: 12% and 22%
Population Tubulin-Different-Phenotype (%) [5]: 57% and 77%
Total Cell Count [5]: 144 and 141
Population Fragmented Nuclei (%) [6]: 24% and 47%
Population Healthy Nuclei (%) [6]: 54% and 44%
Population Hoechst High Intensity Objects (%) [6]: 9% and 0%
Population Membrane Permeable-Phenotype (%) [6]: 0% and 8%
Population Mitochondria Different-Phenotype (%) [6]: 20% and 13%
Population Normal (%) [6]: 90% and 99%
Population Pyknosed Nuclei (%) [6]: 20% and 7%
Population Tubulin-Different-Phenotype (%) [6]: 55% and 73%
Total Cell Count [6]: 117 and 102

O=C(O)CCC/C=C\CC1C(O)CC(O)C1/C=C/C(O)COc1cccc(Cl)c1 (stereo unspecified) [CLOPROSTENOL]
Population Apoptotic (%) [1]: 41% and 20%
Population Fragmented Nuclei (%) [1]: 15% and 22%
Population Healthy Nuclei (%) [1]: 68% and 52%
Population Hoechst High Intensity Objects (%) [1]: 0% and 2%
Population Membrane Permeable-Phenotype (%) [1]: 0% and 8%
Population Mitochondria Different-Phenotype (%) [1]: 2%
Population Mitotic Cells (%) [1]: 58% and 80%
Population Normal (%) [1]: 100% and 97%
Population Pyknosed Nuclei (%) [1]: 15% and 25%
Population Tubulin-Different-Phenotype (%) [1]: 22% and 52%
Total Cell Count [1]: 153 and 141
Population Apoptotic (%) [2]: 38% and 23%
Population Fragmented Nuclei (%) [2]: 23%
Population Healthy Nuclei (%) [2]: 58% and 43%
Population Hoechst High Intensity Objects (%) [2]: 12% and 4%
Population Membrane Permeable-Phenotype (%) [2]: 0% and 11%
Population Mitochondria Different-Phenotype (%) [2]: 4% and 9%
Population Mitotic Cells (%) [2]: 61% and 76%
Population Normal (%) [2]: 87% and 95%
Population Pyknosed Nuclei (%) [2]: 18% and 34%
Population Tubulin-Different-Phenotype (%) [2]: 31% and 53%
Total Cell Count [2]: 212 and 105
Population Apoptotic (%) [3]: 41% and 18%
Population Fragmented Nuclei (%) [3]: 19% and 27%
Population Healthy Nuclei (%) [3]: 62% and 49%
Population Hoechst High Intensity Objects (%) [3]: 0% and 3%
Population Membrane Permeable-Phenotype (%) [3]: 1% and 7%
Population Mitochondria Different-Phenotype (%) [3]: 3% and 5%
Population Mitotic Cells (%) [3]: 58% and 81%
Population Normal (%) [3]: 99% and 96%
Population Pyknosed Nuclei (%) [3]: 18% and 23%
Population Tubulin-Different-Phenotype (%) [3]: 26% and 53%
Total Cell Count [3]: 161 and 144
Population Apoptotic (%) [4]: 41% and 59%
Population Fragmented Nuclei (%) [4]: 24% and 28%
Population Healthy Nuclei (%) [4]: 57% and 50%
Population Hoechst High Intensity Objects (%) [4]: 12% and 3%
Population Membrane Permeable-Phenotype (%) [4]: 2% and 7%
Population Mitochondria Different-Phenotype (%) [4]: 3%
Population Mitotic Cells (%) [4]: 58% and 40%
Population Normal (%) [4]: 87% and 96%
Population Pyknosed Nuclei (%) [4]: 18% and 21%
Population Tubulin-Different-Phenotype (%) [4]: 24% and 57%
Total Cell Count [4]: 218 and 107
Population Apoptotic (%) [5]: 65% and 36%
Population Fragmented Nuclei (%) [5]: 21% and 37%
Population Healthy Nuclei (%) [5]: 59% and 43%
Population Hoechst High Intensity Objects (%) [5]: 2% and 3%
Population Membrane Permeable-Phenotype (%) [5]: 2% and 12%
Population Mitochondria Different-Phenotype (%) [5]: 2% and 10%
Population Mitotic Cells (%) [5]: 34% and 64%
Population Normal (%) [5]: 97% and 96%
Population Pyknosed Nuclei (%) [5]: 19% and 18%
Population Tubulin-Different-Phenotype (%) [5]: 25% and 63%
Total Cell Count [5]: 156 and 137
Population Apoptotic (%) [6]: 46% and 55%
Population Fragmented Nuclei (%) [6]: 25% and 41%
Population Healthy Nuclei (%) [6]: 57% and 49%
Population Hoechst High Intensity Objects (%) [6]: 13% and 8%
Population Membrane Permeable-Phenotype (%) [6]: 0% and 4%
Population Mitochondria Different-Phenotype (%) [6]: 2% and 4%
Population Mitotic Cells (%) [6]: 53% and 44%
Population Normal (%) [6]: 86% and 91%
Population Pyknosed Nuclei (%) [6]: 16% and 9%
Population Tubulin-Different-Phenotype (%) [6]: 30% and 61%
Total Cell Count [6]: 205 and 108
